Test results published in ChEMBL document CHEMBL4619741, “Screening of chalcone analogs with anti-depressant, anti-inflammatory, analgesic, and COX-2-inhibiting effects” (Bioorg Med Chem Lett, 2020).
Activity calls are given as the source filed them. The rule behind the calls is not given here.

Columns and labels:
[1] = test system: Mus musculus; assay: Antidepressant activity in mouse assessed as immobility time at 30 mg/kg, ip by forced swimming test (reference value: 172.3 +/- 9.67 sec); format: functional
[2] = test system: Mus musculus; assay: Antiinflammatory activity against dimethylbenzene-induced ear edema mouse model assessed as inhibition of ear edema at 30 mg/kg, ip pretreated with compounds followed by dimethylbenzene challenge relative to control; format: functional
Procedure, shortened: (§1)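 Intraperitoneal dosing (test agents 30 mg/kg, reference 3 mg/kg) given before topical dimethylbenzene to mouse ear. Ear inflammation was measured by weight (mg), and inhibition was expressed as percent versus control at 60 min.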

[3] = test system: Mus musculus; assay: Antidepressant activity in mouse assessed as reduction in duration of immobility at 30 mg/kg, ip relative to control; format: functional
[4] = test system: Mus musculus; assay: Antidepressant activity in mouse assessed as increase in serotonin level at 30 mg/kg, ip; format: functional, organism-based
Procedure, shortened: (§2)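 Mice under stress treated intraperitoneally (30 mg/kg), alongside normal-vehicle and stress-vehicle groups; serotonin, norepinephrine and dopamine levels measured; n = 8 per group; values as mean ± SEM; significance tested against stress vehicle and normal vehicle.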

[5] = test system: Mus musculus; assay: Antidepressant activity in mouse assessed as change in norepinephrine level at 30 mg/kg, ip; format: functional, organism-based; procedure, shortened: as §2
[6] = test system: Mus musculus; assay: Antidepressant activity in mouse assessed as change in dopamine level at 30 mg/kg, ip; format: functional, organism-based; procedure, shortened: as §2
[7] = target: T1, Prostaglandin G/H synthase 1 (Ovis aries, UniProt P05979); assay: Inhibition of ovine COX1 by ELISA
T1 sequence (P05979 whole entry): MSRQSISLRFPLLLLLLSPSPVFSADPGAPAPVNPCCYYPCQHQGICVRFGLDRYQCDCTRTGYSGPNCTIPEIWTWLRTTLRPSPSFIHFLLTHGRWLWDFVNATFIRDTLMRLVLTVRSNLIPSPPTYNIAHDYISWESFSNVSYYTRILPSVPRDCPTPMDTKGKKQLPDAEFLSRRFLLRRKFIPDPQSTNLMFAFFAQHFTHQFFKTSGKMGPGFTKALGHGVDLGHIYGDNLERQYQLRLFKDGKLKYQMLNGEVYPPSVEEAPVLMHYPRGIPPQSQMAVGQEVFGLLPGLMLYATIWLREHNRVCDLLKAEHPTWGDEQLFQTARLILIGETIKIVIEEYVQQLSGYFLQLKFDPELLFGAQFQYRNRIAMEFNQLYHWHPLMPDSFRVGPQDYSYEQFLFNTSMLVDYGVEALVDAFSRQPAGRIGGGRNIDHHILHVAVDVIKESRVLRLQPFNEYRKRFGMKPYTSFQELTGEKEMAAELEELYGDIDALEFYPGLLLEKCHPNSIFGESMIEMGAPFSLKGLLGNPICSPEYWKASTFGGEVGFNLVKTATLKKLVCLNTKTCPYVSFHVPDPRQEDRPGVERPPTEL
Procedure, shortened: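 Ovine COX-1 inhibition followed through enzyme peroxidase activity with a colorimetric enzyme immunoassay kit; IC50 values determined; mean and SD of three measurements.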

[8] = test system: Mus musculus; assay: Antidepressant activity in mouse assessed as immobility time at 3 mg/kg, ip by forced swimming test (reference value: 172.3 +/- 9.67 sec); format: functional
[9] = test system: Mus musculus; assay: Antidepressant activity in mouse assessed as reduction in duration of immobility at 3 mg/kg, ip relative to control; format: functional
[10] = test system: Mus musculus; assay: Antidepressant activity in mouse assessed as increase in serotonin level at 3 mg/kg, ip; format: functional, organism-based
[11] = test system: Mus musculus; assay: Antidepressant activity in mouse assessed as change in norepinephrine level at 3 mg/kg, ip; format: functional, organism-based
[12] = test system: Mus musculus; assay: Antidepressant activity in mouse assessed as change in dopamine level at 3 mg/kg, ip; format: functional, organism-based
[13] = test system: Mus musculus; assay: Antiinflammatory activity against dimethylbenzene-induced ear edema mouse model assessed as inhibition of ear edema at 3 mg/kg, ip pretreated with compounds followed by dimethylbenzene challenge relative to control; format: functional; procedure, shortened: as §1
[14] = test system: Mus musculus; assay: Analgesic activity in mouse assessed as inhibition of acetic acid-induced writhing at 3 mg/kg, ip relative to control; format: functional

Row | Structure (SMILES) | Time [1] [s] | inhibition in vivo at 30 mg/kg [2] [%] | inhibition in vivo at 30 mg/kg [3] [%] | also measured
1 | Cc1nc2ccccc2c(-c2ccccc2)c1C(=O)/C=C/c1ccccc1Br | 60.3 | 55 | – | –
2 | COc1cccc(/C=C/C(=O)c2c(C)nc3ccccc3c2-c2ccccc2)c1 | 48.5 | 74.6 | – | –
3 | Cc1nc2ccccc2c(-c2ccccc2)c1C(=O)/C=C/c1cccc(Br)c1 | 13.8 | 72.9 | 92 | –
4 | COc1ccc(/C=C/C(=O)c2c(C)nc3ccccc3c2-c2ccccc2)cc1 | 83.5 | 66.7 | – | –
5 | Cc1nc2ccccc2c(-c2ccccc2)c1C(=O)/C=C/c1ccc(F)cc1F | 51.5 | 65.8 | – | –
6 | Cc1nc2ccccc2c(-c2ccccc2)c1C(=O)/C=C/c1ccc(O)cc1 | 79.3 | 78.8 | – | –
7 | Cc1nc2ccccc2c(-c2ccccc2)c1C(=O)/C=C/c1ccc(F)cc1 | 25.8 | 88.3 | 85 | Activity [4]: Active; Activity [5]: inactive; Activity [6]: inactive; IC50 [7]: 10.2 µM
8 | Cc1nc2ccccc2c(-c2ccccc2)c1C(=O)/C=C/c1ccc(N(C)C)cc1 | 47.5 | 69.7 | – | –
9 | Cc1nc2ccccc2c(-c2ccccc2)c1C(=O)/C=C/c1cccc(O)c1 | 32.8 | 65.2 | 80 | –
10 | CNCCC(Oc1ccc(C(F)(F)F)cc1)c1ccccc1 (stereo unspecified) [FLUOXETINE] | – | – | – | Time [8]: 88.1 s; inhibition in vivo at 3 mg/kg [9]: 48.9%; Activity [10]: Active; Activity [11]: inactive; Activity [12]: inactive
11 | Cc1nc2ccccc2c(-c2ccccc2)c1C(=O)/C=C/c1ccc([N+](=O)[O-])cc1 | 46.8 | 42.9 | 72.8 | –
12 | Cc1nc2ccccc2c(-c2ccccc2)c1C(=O)/C=C/c1ccc(Br)cc1 | 75.8 | 74.1 | – | –
13 | Cc1ccccc1/C=C/C(=O)c1c(C)nc2ccccc2c1-c1ccccc1 | 86.3 | 70.9 | – | –
14 | Cc1nc2ccccc2c(-c2ccccc2)c1C(=O)/C=C/c1c(Cl)cccc1Cl | 52 | 46.7 | – | –
15 | Cc1ccc(/C=C/C(=O)c2c(C)nc3ccccc3c2-c2ccccc2)cc1 | 63 | 61.3 | – | –
16 | Cc1nc2ccccc2c(-c2ccccc2)c1C(=O)/C=C/c1ccc(Cl)cc1Cl | 31.5 | 81.3 | 81 | –
17 | Cc1nc2ccccc2c(-c2ccccc2)c1C(=O)/C=C/c1cccc(Cl)c1 | 48.5 | 53.6 | – | –
18 | COc1ccc2c(c1)c(CC(=O)O)c(C)n2C(=O)c1ccc(Cl)cc1 [INDOMETHACIN] | – | – | – | inhibition in vivo at 3 mg/kg [13]: 51.1%; inhibition in vivo at 3 mg/kg [14]: 78.3%
19 | Cc1nc2ccccc2c(-c2ccccc2)c1C(=O)/C=C/c1ccc(C(C)C)cc1 | 22.8 | 76.8 | 86.8 | Activity [4]: Active; Activity [5]: inactive; Activity [6]: inactive; IC50 [7]: 8.95 µM
20 | COc1ccccc1/C=C/C(=O)c1c(C)nc2ccccc2c1-c1ccccc1 | 109.3 | 62.1 | – | –
21 | COc1ccc(/C=C/C(=O)c2c(C)nc3ccccc3c2-c2ccccc2)cc1O | 52.3 | 65.5 | – | –
22 | Cc1nc2ccccc2c(-c2ccccc2)c1C(=O)/C=C/c1ccccc1F | 49.3 | 81.2 | – | –
23 | Cc1nc2ccccc2c(-c2ccccc2)c1C(=O)/C=C/c1cccc(F)c1 | 38.3 | 69.2 | 77.8 | –
24 | Cc1cccc(/C=C/C(=O)c2c(C)nc3ccccc3c2-c2ccccc2)c1 | 57.5 | 67.1 | – | –
25 | Cc1nc2ccccc2c(-c2ccccc2)c1C(=O)/C=C/c1ccccc1Cl | 136.3 | 73.2 | – | –
26 | Cc1nc2ccccc2c(-c2ccccc2)c1C(=O)/C=C/c1ccc(Cl)cc1 | 29.3 | 85.5 | 83 | –
